Target: Serotonin 2 (5-HT2) receptor (Rattus norvegicus) (UniProt P30994+P08909+P14842)
Assay: Antagonistic activity against (5-hydroxytryptamine 2 receptor) serotonin-induced contractions in the rat jugular vein
Assay type: functional
Procedure, shortened: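 Isolated jugular vein segments mounted on two L-shaped needles, one tied to a transducer, in organ baths with 10 mL modified Krebs bicarbonate solution; 1-2 h equilibration. Control cumulative serotonin contraction curves were recorded, then the antagonist was incubated 1 h and the curves repeated, one antagonist concentration per tissue. K_B = [B]/(dose ratio − 1), using serotonin ED50 ratios; reported as −log K_B.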

Serotonin 2 (5-HT2) receptor (Rattus norvegicus), sequence (P08909 whole entry, looked up): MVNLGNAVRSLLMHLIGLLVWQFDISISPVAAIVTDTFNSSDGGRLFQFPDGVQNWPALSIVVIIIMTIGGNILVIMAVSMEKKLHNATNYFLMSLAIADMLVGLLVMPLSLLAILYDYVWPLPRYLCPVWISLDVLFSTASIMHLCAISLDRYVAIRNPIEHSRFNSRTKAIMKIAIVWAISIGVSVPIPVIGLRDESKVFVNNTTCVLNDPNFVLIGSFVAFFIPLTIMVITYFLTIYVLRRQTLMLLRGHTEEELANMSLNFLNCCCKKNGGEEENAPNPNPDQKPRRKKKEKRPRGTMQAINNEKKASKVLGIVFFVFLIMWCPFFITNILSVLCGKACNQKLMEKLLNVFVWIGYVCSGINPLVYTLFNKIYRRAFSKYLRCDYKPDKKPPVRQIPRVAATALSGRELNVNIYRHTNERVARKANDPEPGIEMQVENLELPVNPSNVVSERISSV
Serotonin 2 (5-HT2) receptor (Rattus norvegicus), sequence (P14842 whole entry, looked up): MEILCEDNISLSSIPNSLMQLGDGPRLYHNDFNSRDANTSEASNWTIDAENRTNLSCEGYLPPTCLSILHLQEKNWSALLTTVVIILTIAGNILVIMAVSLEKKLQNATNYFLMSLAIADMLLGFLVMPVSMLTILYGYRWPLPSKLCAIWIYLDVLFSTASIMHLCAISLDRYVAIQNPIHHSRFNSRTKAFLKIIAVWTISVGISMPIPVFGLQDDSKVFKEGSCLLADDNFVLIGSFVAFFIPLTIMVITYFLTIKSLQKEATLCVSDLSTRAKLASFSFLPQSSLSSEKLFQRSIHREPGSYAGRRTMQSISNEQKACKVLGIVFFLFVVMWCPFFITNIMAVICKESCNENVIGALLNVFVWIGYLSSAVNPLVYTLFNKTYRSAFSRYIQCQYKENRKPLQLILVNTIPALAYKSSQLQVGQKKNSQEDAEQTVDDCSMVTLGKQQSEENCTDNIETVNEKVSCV
Serotonin 2 (5-HT2) receptor (Rattus norvegicus), sequence (P30994 whole entry, looked up): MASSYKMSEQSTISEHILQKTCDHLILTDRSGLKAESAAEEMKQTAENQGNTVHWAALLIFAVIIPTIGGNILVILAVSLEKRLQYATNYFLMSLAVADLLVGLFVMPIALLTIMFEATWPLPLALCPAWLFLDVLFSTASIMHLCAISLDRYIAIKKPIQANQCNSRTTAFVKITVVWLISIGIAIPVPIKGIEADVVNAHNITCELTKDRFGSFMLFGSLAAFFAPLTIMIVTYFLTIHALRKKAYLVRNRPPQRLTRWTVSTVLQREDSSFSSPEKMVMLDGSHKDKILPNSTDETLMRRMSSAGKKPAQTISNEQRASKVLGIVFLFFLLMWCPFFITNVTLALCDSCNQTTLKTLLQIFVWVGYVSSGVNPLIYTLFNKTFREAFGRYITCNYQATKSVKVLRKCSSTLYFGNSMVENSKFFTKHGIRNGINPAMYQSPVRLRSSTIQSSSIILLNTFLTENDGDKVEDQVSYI

SMILES | -Log KB
COC1CCC(C(=O)N[C@@H]2C[C@@H]3c4cccc5c4c(cn5C(C)C)C[C@H]3N(C)C2)CC1 (stereo partly specified) | 9.64
CN1C[C@H](C(=O)NC2CCCC2)C[C@@H]2c3cccc4c3c(cn4C)C[C@H]21 | 9.23
COC1CCC(C(=O)N[C@@H]2C[C@@H]3c4cccc5c4c(cn5C)C[C@H]3N(C)C2)CC1 (stereo partly specified) | 8.71
CN1C[C@H](C(=O)NC2CCCCC2)C[C@@H]2c3cccc4c3c(cn4Cc3ccccc3)C[C@H]21 | < 7
CCCn1cc2c3c(cccc31)[C@H]1C[C@@H](C(=O)NC3CCCCC3)CN(C)[C@@H]1C2 | 8
CN1C[C@H](CC(=O)NC2CCCCC2)C[C@@H]2c3cccc4c3c(cn4C)C[C@H]21 | 8.97
CC(C)Cn1cc2c3c(cccc31)[C@H]1C[C@@H](C(=O)NC3CCCCC3)CN(C)[C@@H]1C2 | < 7
CN1C[C@H](C(=O)NC2CCCCC2)C[C@@H]2c3cccc4c3c(cn4C)C[C@H]21 | 9.7
CCCCn1cc2c3c(cccc31)[C@H]1C[C@@H](C(=O)NC3CCCCC3)CN(C)[C@@H]1C2 | 7.5
CCC(CC)n1cc2c3c(cccc31)[C@H]1C[C@@H](C(=O)NC3CCCC3)CN(C)[C@@H]1C2 | 7.3
CN1C[C@H](c2nnnn2C2CCCCC2)C[C@@H]2c3cccc4[nH]cc(c34)C[C@H]21 | < 6.52
CCn1cc2c3c(cccc31)[C@H]1C[C@@H](C(=O)NC3CCCC3)CN(C)[C@@H]1C2 | 9.8
CC(C)Cn1cc2c3c(cccc31)[C@H]1C[C@@H](C(=O)NC3CCCC3)CN(C)[C@@H]1C2 | < 7
CC(C)n1cc2c3c(cccc31)[C@H]1C[C@@H](c3nnnn3C3CCCCC3)CN(C)[C@@H]1C2 | < 8
CN1C[C@H](CC(=O)NC2CCCCC2)C[C@@H]2c3cccc4[nH]cc(c34)C[C@H]21 | 8.05
CCn1cc2c3c(cccc31)[C@H]1C[C@@H](NC(=O)C3CCC(OC)CC3)CN(C)[C@@H]1C2 (stereo partly specified) | 9.43

SMILES | -Log KB
CC(C)n1cc2c3c(cccc31)[C@H]1C[C@@H](C(=O)NC3CCCC3)CN(C)[C@@H]1C2 | 10.3
CC(C)n1cc2c3c(cccc31)[C@H]1C[C@@H](C(N)=O)CN(C)[C@@H]1C2 | 8.7
CCCCCCCCn1cc2c3c(cccc31)[C@H]1C[C@@H](C(=O)NC3CCCCC3)CN(C)[C@@H]1C2 | < 7
CCn1cc2c3c(cccc31)[C@H]1C[C@@H](C(=O)NC3CCCCC3)CN(C)[C@@H]1C2 | 9.25
CN1C[C@H](C(=O)NC2CCCCC2)C[C@@H]2c3cccc4c3c(cn4C3CCCC3)C[C@H]21 | < 7
CN1C[C@H](C(N)=O)C[C@@H]2c3cccc4c3c(cn4C)C[C@H]21 | 7.81
C=CCn1cc2c3c(cccc31)[C@H]1C[C@@H](C(=O)NC3CCCCC3)CN(C)[C@@H]1C2 | 8.15
CN1C[C@H](C(N)=O)C[C@@H]2c3cccc4[nH]cc(c34)C[C@H]21 | 7
CCn1cc2c3c(cccc31)[C@H]1C[C@@H](C(N)=O)CN(C)[C@@H]1C2 | 8.44
CN1C[C@H](c2nnnn2C2CCCCC2)C[C@@H]2c3cccc4c3c(cn4C)C[C@H]21 | < 7
CCC(CC)n1cc2c3c(cccc31)[C@H]1C[C@@H](C(=O)NC3CCCCC3)CN(C)[C@@H]1C2 | 7.8
CC(C)n1cc2c3c(cccc31)[C@H]1C[C@@H](C(=O)NC3CCCCC3)CN(C)[C@@H]1C2 | 9.67
CN1C[C@H](C(=O)NC2CCCC2)C[C@@H]2c3cccc4[nH]cc(c34)C[C@H]21 | 8.87
CC(C)n1cc2c3c(cccc31)[C@H]1C[C@@H](CC(=O)NC3CCCCC3)CN(C)[C@@H]1C2 | 8.88
CN1C[C@H](C(=O)NC2CCCCC2)C[C@@H]2c3cccc4[nH]cc(c34)C[C@H]21 | 9.24

From ChEMBL document CHEMBL1124822, “(8 beta)-6-methylergoline amide derivatives as serotonin antagonists: N1-substituent effects on vascular 5HT2 receptor activity” (J Med Chem, 1990)
